Hits are enriched below; roughly 1.1% of the tested compounds scored in any of these assays.
ABCB6 inh 2: ABCB6 transporter inhibitors, primary screen, K562-ABCB6 cells, flow cytometry, MLPCN library | K562-ABCB6 porphyrin accumulation, 1 h; stronger effect = lower value | AID 602162, 2011 | fluorescence ratio to DMSO, % at 10 µM | 360,000 compounds, 0.19% hits | ATP-binding cassette sub-family B member 6 (Homo sapiens), Q9NP58;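 active = fluorescence ratio to DMSO below 75%, the collection mean minus 3 SD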;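 note: signal is porphyrin accumulated inside mitochondria; 100% equals median channel fluorescence of DMSO control wells; lower ratio means ABCB6 inhibition with less porphyrin fluorescence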
hiPSC survival: enhancers of single-cell hiPSC survival, primary screen, ATPlite luminescence. 100% = ROCK inhibitor wells, 0% = DMSO. 360,000 compounds, 0.044% hits. AID 602274, 2012. survival enhancement, % at 20 µM; in the data active = survival enhancement above about 18%;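 note: cells exposed to compounds for 16 hours before the ATP read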
FAS-TE inh: FAS thioesterase domain inhibitors, primary screen, biochemical, fluorescence intensity, uHTS | AID 602261, 2012 | 360,000 compounds, 0.67% hits | Fatty acid synthase (Homo sapiens), P49327 | inhibition, % at 15 µM | recombinant FAS-TE, OMFH fluorogenic substrate, fluorescence endpoint;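 active = compounds whose normalised, plate-corrected inhibition of enzyme fluorescence in the single-dose primary screen is 50% or more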;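 note: 0% = DMSO with enzyme and 100% = substrate without enzyme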
SENP1 inh: human SENP1 catalytic domain inhibitors, primary screen, biochemical, FRET, uHTS. recombinant SENP1 catalytic domain, CyPet-SUMO1-YPet FRET cleavage. Sentrin-specific protease 1 (Homo sapiens), Q9P0U3. inhibition, % at 10 µM. AID 624204, 2012. 360,000 compounds, 0.21% hits;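 active = inhibition at least 30% at 10 µM, raw YFP signal under a set limit, fluorescence ratio 0.5 to 1.5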;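 note: 0% = enzyme with DMSO and 100% = no enzyme wells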
Target sequence (Q9P0U3 419-644 limits assumed): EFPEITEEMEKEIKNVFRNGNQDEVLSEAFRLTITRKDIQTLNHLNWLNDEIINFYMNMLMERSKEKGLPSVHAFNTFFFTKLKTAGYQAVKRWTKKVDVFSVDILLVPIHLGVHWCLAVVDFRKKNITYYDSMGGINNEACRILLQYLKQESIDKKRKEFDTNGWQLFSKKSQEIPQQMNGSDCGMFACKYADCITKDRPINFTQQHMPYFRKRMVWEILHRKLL
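Assay system – human recombinant His6-tagged SENP1 catalytic domain enzyme · Input – SENP1 enzyme, 20 pM final · Buffer or medium – Tris pH 8 buffer plus EDTA, NaCl, BME, BSA, NP40, catalase · Schedule – 50 min reaction at room temperature · Technique – FRET read of cyan and yellow fluorescence · Control set – no-enzyme wells low, DMSO-plus-enzyme wells high control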
FAS-TE inh conf: FAS thioesterase domain inhibitors, confirmation, biochemical, fluorescence intensity, single concentration; shares compounds with FAS-TE inh; recombinant FAS-TE, OMFH fluorogenic substrate; 2,300 compounds, 45% hits; AID 624325, 2012; inhibition, % at 15 µM;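 active = compounds inhibiting the enzyme by at least 50% at 15 µM in any one of the replicates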;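 note: 0% = enzyme with DMSO only and 100% = wells lacking enzyme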
The depositor's hits bear a star; nt = not tested or not shown; ! = not confirmed by another sample.

SMILES	ABCB6 inh 2	hiPSC survival	FAS-TE inh	SENP1 inh	FAS-TE inh conf
COC(=O)c1cc(C(=O)OCC(=O)NCc2cccs2)cc([N+](=O)[O-])c1	85.0	6.2	64.3*	0.4	45.3
O=C(CSc1ccc([N+](=O)[O-])cn1)Nc1ccc2c(c1)OCCO2	105.0	-0.3	84.7*	1.2	88.2*
Cc1cc(OCC(O)CN2CCCC2)cc(C)c1Cl (stereo not drawn)	92.0	-0.6	-8.0	2.1	nt
Cc1cccc(NC2(C(=O)O)CCCC2)c1	107.0	3.7	0.0	-6.0	nt
O=C1c2ccccc2S(=O)(=O)c2cc(C(=O)N3CCN(c4c(Cl)cncc4Cl)CC3)ccc21	93.0	-0.4	61.9*	2.8	20.6
COC(=O)[C@@]1(Cc2ccc(F)cc2)[C@H]2c3cc(C(=O)N4CCCC4)n(CCF)c3C[C@H]2CN1C(=O)c1ccccc1	126.0	-0.4	7.5	-7.2	nt
COc1c(/C=N/Nc2ccc([N+](=O)[O-])cc2[N+](=O)[O-])c(C)nn1-c1ccccc1	86.0	-0.8	12.4	3.0	nt
CCCCCNc1nc2sc3c(c2c(=O)n1-c1cccc(Cl)c1)CCN(C)C3	106.0	-0.6	0.0	-39.7	nt
O=C(COC(=O)CNC(=O)c1ccc(Cl)cc1Cl)NC1CCCCCCC1	98.0	-0.2	-0.6	2.1	nt
CSCCC(NC(=O)c1ccccc1Br)C(=O)NNC(=O)C1COc2ccccc2O1 (stereo not drawn)	96.0	-0.5	-4.1	1.6	nt
Cc1ccc(S(=O)(=O)c2nnn3c2nc(N2CCC(C(N)=O)CC2)c2ccccc23)cc1C	104.0	-0.6	52.8*	0.7	61.1*
Cc1cc(Cl)ccc1OCC(=O)OCC(=O)N(CC(C)C)c1c(N)n(Cc2ccccc2)c(=O)[nH]c1=O	102.0	-0.2	15.2	0.7	nt
CC(C)(C)NC(=O)CC1C[C@H](C(=O)N2CCOCC2)[C@@]2(CCC3CCCC3)c3[nH]c4ccccc4c3CCN2C1=O (stereo partly drawn)	108.0	1.0	80.7*	-2.0	76.0*
N#C/C(=C\c1cccc([N+](=O)[O-])c1)C(=O)NCc1ccc(Cl)cc1	99.0	0.5	74.1*	-1.6	77.3*
Cc1ccc(S(=O)(=O)N(C)C[C@H]2OCCCC[C@H](C)Oc3ccc(NC(=O)Nc4cccc5ccccc45)cc3C(=O)N([C@@H](C)CO)C[C@H]2C)cc1	97.0	-0.9	82.4*	-0.3	5.8
CCOc1cc(/C=N\Nc2nc(Nc3ccccc3)nc(N3CCOCC3)n2)ccc1OC(=O)c1ccco1	93.0	-1.3	72.1*	2.0	16.6
c1ccc2c(C(c3nnnn3-c3ccc4c(c3)OCCO4)N3CCCCC3)ccnc2c1 (stereo not drawn)	96.0	0.4	4.4	1.7	nt
O=[N+]([O-])c1ccc(-c2nc(Nc3ccc(O)cc3)c3ccccc3n2)cc1	97.0	-0.3	17.5	2.6	nt
O=C(Nc1ccc(F)cc1)c1ccccc1F	100.0	0.6	-4.2	-0.9	nt
Cc1ccc(S(=O)(=O)c2nnn3c2nc(Nc2cccc(C)c2)c2ccccc23)cc1	98.0	-0.1	2.4	-16.8	nt
O=C(NNc1c(Cl)cc(Cl)cc1Cl)c1cccc([N+](=O)[O-])c1	104.0	0.8	55.2*	1.8	58.0*
CCc1ccc(NC(=O)C(C)OC(=O)c2cc(=O)[nH]c3ccc(S(=O)(=O)Nc4ccc(F)cc4)cc23)cc1 (stereo not drawn)	97.0	1.7	19.5	3.0	nt
O=C(NCc1ccccn1)[C@@H]1CCCN1C(=O)[C@@H]1CCCN1C(=O)c1c(F)cccc1F	93.0	-0.1	-6.5	1.3	nt
Cc1ccc(S(=O)(=O)N2[C@@H](c3ccc(C(C)(C)C)cc3)C(C(=O)O)=CC[C@H]2c2ccc(Cl)cc2)cc1	100.0	-0.9	55.1*	-0.3	49.3*
Cc1ccc(N(CC(=O)NC(C)(C)C)C(=O)CCC(=O)Nc2ccccn2)cc1	92.0	2.8	-3.5	3.8	nt
SMILES	ABCB6 inh 2	hiPSC survival	FAS-TE inh	SENP1 inh	FAS-TE inh conf
CC(=O)C(N=Nc1ccccc1)(Sc1nnc(-c2ccccc2)n1-c1ccccc1)C(=O)Nc1ccccc1 (stereo not drawn)	99.0	0.0	78.9*	1.2	16.5
Cc1c(C(=O)Nc2ccc(-c3nnc4n3CCCCC4)cc2)oc2c1ccc1ccccc12	96.0	1.4	78.0*	-0.7	6.2
Cc1cccc(NS(=O)(=O)c2ccc3[nH]c(=O)cc(C(=O)OC(C)C(=O)Nc4ccc([N+](=O)[O-])cc4)c3c2)c1 (stereo not drawn)	99.0	-0.8	87.4*	2.2	93.0*
O=C1c2ccc(Cl)cc2S(=O)(=O)c2cccc(C(=O)N3CCN(c4ccc(Cl)cn4)CC3)c21	95.0	1.2	59.0*	8.1	4.7
Cc1ccc(NC2(c3nnnn3-c3c(C)cccc3C)CCCCC2)cc1	103.0	0.2	53.6*	-0.4	29.8
CC(Oc1cccc([N+](=O)[O-])c1)C(=O)NCCC1=CCCCC1 (stereo not drawn)	99.0	0.1	71.5*	-0.5	37.6
Cc1nc(Sc2ccc(Br)cc2)c(C#N)c(C)c1[N+](=O)[O-]	104.0	0.6	61.0*	1.1	34.8
Fc1ccc(Nc2cccc3nccnc23)cc1	107.0	-1.0	2.1	15.6	nt
CCc1ccc(-n2ccc(=O)c(C(=O)O)n2)cc1	100.0	-0.3	-1.6	1.9	nt
C=CCOc1cccc(CNc2cccc(C(=O)O)c2)c1	99.0	1.5	-7.5	1.8	nt
CCOC(=O)c1cc(CC)sc1NC(=O)c1ccc(N2CCOCC2)c([N+](=O)[O-])c1	97.0	-2.0	-7.4	1.1	nt
CCCCOc1ccc(S(=O)(=O)N2CCN(c3ccc(N4CCN(CC)CC4)nn3)CC2)cc1	100.0	-0.5	59.8*	-3.3	29.2
CCOC(=O)[C@]12CCCC=C1N(Cc1ccc3c(c1)OCO3)C(=O)[C@H](CC(=O)N1CCN(C(=O)C3CC3)CC1)C2	104.0	-0.5	-8.2	1.2	nt
Cc1nc2scc(-c3ccccc3)c2c(=O)n1N	100.0	0.3	-7.1	-1.7	nt
COc1ccc(-c2csc(NC(=O)c3ccccc3F)n2)cc1	98.0	-0.8	24.2	-2.5	nt
CC(C)(C)c1nc2scc(-c3cccs3)c2c(=O)o1	95.0	-1.3	58.3*	4.5	55.7*
Cc1ccc([C@@H]2CC=C(C(=O)O)[C@H](c3ccc(C(C)(C)C)cc3)N2S(=O)(=O)c2ccc(C)cc2)cc1	98.0	3.9	18.9	1.1	nt
COc1ccc(N(C(=O)c2ccncc2)S(=O)(=O)c2ccc(Cl)cc2)cc1	98.0	-0.8	19.1	-0.3	nt
O=C(Nc1nccs1)c1ccc(Cl)cc1[N+](=O)[O-]	99.0	-3.7	-0.9	-1.5	nt
Cc1ccc(S(=O)(=O)c2cn(Cc3ccc(F)cc3)c3cc4c(cc3c2=O)OCO4)cc1	94.0	7.0	58.4*	-2.9	20.0
